The source made the active and inactive calls. The calls are words filed in the database; no cut-off is given here.
Tests used:
[1] = target: Integrin alpha-V/beta-3 (Homo sapiens, UniProt P05106+P06756); assay: Inhibition of integrin alphavbeta3 mediated cell adhesion of human M21 cells to vitronectin; format: cell-based
How it was run: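 Non-tissue-culture plastic 96-well plates were coated overnight with 2 µg/ml vitronectin. M21 cells were seeded with or without graded compound concentrations and allowed to adhere for 1 h at 37 °C. Adherent cells were fixed and stained, and the plates were read at 570 nm. Inhibition was calculated with compound-free wells as 100% adhesion.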

[2] = tested on: M21; assay: Inhibition of human M21 cell migration assessed by measuring migration distance after 16 hrs at 30 uM by scrape motility assay; format: functional
How it was run: (§1)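 Scrape motility assay with M21 melanoma cells on vitronectin-coated plates, treated with compound at 7.5, 15.0 or 30.0 µM. Migration distance was measured by phase-contrast microscopy at 8 h or 16 h. Percent inhibition was taken against untreated cells. Means ± SD of nine determinations from three independent experiments.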

[3] = tested on: HUVEC; assay: Inhibition of bFGF-induced capillary-like structure formation in HUVECs at 30 uM after 6 hrs; format: functional, cell-based; settings: Homo sapiens
How it was run: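 HUVECs in ECM gel stimulated with 100 ng/ml bFGF, with or without compound, for 6 h. PBS served as the unstimulated control. Capillary-like structures were viewed by phase-contrast microscopy.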

[4] = tested on: M21; assay: Inhibition of human M21 cell migration after 8 hrs at 30 uM by scrape motility assay; format: functional; settings: M21, 8 h; how it was run: as §1
[5] = tested on: M21; assay: Inhibition of human M21 cell migration assessed by measuring migration distance after 8 hrs at 7.5 uM by scrape motility assay; format: functional; how it was run: as §1
[6] = tested on: M21; assay: Inhibition of human M21 cell migration assessed by measuring migration distance after 8 hrs at 15 uM by scrape motility assay; format: functional; how it was run: as §1
[7] = tested on: M21; assay: Inhibition of human M21 cell migration assessed by measuring migration distance after 8 hrs at 30 uM by scrape motility assay; format: functional; how it was run: as §1
[8] = tested on: M21; assay: Inhibition of human M21 cell migration after 8 hrs at 15 uM by scrape motility assay; format: functional; settings: M21, 8 h; how it was run: as §1
[9] = tested on: M21; assay: Inhibition of human M21 cell migration after 8 hrs at 7.5 uM by scrape motility assay; format: functional; settings: M21, 8 h; how it was run: as §1
[10] = tested on: M21; assay: Inhibition of human M21 cell migration at 15 uM after 16 hrs by scrape motility assay; format: functional; settings: M21, 16 h; how it was run: as §1
[11] = tested on: M21; assay: Inhibition of human M21 cell migration at 30 uM after 16 hrs by scrape motility assay; format: functional; settings: M21, 16 h; how it was run: as §1
[12] = tested on: M21; assay: Inhibition of human M21 cell migration at 7.5 uM after 16 hrs by scrape motility assay; format: functional; settings: M21, 16 h; how it was run: as §1
[13] = tested on: M21; assay: Inhibition of human M21 cell migration assessed by measuring migration distance after 16 hrs at 7.5 uM by scrape motility assay; format: functional; how it was run: as §1
[14] = tested on: M21; assay: Inhibition of human M21 cell migration assessed by measuring migration distance after 16 hrs at 15 uM by scrape motility assay; format: functional; how it was run: as §1

Sequence of Integrin alpha-V/beta-3 (P05106 27-788 limits assumed): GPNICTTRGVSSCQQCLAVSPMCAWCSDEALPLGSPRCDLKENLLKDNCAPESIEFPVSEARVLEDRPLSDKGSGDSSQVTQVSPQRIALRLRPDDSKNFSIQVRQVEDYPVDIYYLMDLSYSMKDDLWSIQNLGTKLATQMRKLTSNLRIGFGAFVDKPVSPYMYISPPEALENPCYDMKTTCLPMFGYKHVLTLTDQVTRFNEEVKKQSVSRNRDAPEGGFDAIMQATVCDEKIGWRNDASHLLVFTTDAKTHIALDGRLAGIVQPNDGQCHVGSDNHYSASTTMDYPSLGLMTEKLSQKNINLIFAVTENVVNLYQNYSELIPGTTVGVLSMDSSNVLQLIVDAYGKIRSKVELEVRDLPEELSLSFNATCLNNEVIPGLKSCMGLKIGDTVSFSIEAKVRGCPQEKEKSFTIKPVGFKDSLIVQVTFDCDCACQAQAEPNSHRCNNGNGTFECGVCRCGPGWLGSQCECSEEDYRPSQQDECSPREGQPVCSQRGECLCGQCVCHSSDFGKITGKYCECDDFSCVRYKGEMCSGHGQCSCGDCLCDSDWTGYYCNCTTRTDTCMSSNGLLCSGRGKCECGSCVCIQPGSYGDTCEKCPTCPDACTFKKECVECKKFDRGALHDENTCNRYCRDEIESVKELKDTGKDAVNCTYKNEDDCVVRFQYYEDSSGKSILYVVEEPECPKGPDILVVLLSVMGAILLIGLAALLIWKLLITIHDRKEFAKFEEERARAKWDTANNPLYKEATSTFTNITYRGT
Sequence of Integrin alpha-V/beta-3 (P06756 31-889 limits assumed): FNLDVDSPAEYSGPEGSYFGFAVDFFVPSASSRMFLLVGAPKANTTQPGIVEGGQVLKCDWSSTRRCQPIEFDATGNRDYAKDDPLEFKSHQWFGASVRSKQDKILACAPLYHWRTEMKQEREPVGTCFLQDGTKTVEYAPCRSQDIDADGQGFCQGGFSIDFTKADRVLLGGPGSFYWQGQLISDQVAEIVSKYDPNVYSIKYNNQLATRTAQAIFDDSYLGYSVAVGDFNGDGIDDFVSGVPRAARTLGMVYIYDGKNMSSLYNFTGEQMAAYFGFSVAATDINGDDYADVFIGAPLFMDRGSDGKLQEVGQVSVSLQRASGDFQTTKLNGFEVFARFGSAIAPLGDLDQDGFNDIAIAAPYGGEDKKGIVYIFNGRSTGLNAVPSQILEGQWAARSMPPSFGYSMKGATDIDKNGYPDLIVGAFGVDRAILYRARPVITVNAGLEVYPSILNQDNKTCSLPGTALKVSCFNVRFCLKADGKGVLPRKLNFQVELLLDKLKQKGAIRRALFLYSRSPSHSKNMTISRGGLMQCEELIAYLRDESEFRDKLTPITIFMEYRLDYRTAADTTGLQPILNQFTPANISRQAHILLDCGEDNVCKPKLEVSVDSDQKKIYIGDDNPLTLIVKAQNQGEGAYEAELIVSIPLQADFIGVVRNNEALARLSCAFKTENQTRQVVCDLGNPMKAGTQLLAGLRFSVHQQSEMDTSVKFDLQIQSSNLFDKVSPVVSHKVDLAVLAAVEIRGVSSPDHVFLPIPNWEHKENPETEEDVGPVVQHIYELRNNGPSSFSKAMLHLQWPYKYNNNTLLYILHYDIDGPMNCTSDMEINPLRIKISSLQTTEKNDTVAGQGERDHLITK
Sequence of Integrin alpha-V/beta-3 (P06756 891-1048 limits assumed): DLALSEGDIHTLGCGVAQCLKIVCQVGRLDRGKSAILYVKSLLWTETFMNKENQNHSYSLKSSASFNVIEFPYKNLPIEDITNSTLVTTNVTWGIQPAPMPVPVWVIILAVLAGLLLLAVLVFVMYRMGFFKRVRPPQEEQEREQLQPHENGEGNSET

| SMILES | IC50 [1] | also measured |
| --- | --- | --- |
| N=C(N)NC(=N)Nc1ccc(Cl)cc1 [4-CHLOROPHENYLBIGUANIDE] | 149 µM |  |
| N=C(N)NC(=N)Nc1ccc(Cl)c(Cl)c1 | 38.5 µM | Activity [2]: 16.7 um; Activity [3]: Active; inhibition at 30 µM [4]: 96.4%; Activity [5]: 27.8 um; Activity [6]: 8.3 um; Activity [7]: 1.1 um; inhibition at 15 µM [8]: 73.1%; inhibition at 7.5 µM [9]: 9.1%; inhibition at 15 µM [10]: 67.4%; inhibition at 30 µM [11]: 86%; inhibition at 7.5 µM [12]: 39.5%; Activity [13]: 72.2 um; Activity [14]: 38.9 um |
| COc1cc(NS(=O)(=O)c2ccc(N/C=C3\C(=O)N(c4ccc(I)cc4)N=C3C)cc2)nc(OC)n1 | 53.5 µM |  |
| N=C(N)NC(=N)Nc1cc(C(F)(F)F)cc(C(F)(F)F)c1 | 39.5 µM |  |
| CCOc1cc(/C=c2\sc3nc4c(C)cccc4n3c2=O)cc(Br)c1OCC(=O)O | 132 µM |  |
| N=C(N)NC(=N)Nc1ccccc1 [PHENYL BIGUANIDE] | > 200 µM |  |
| N=C(N)NC(=N)Nc1ccccc1Cl | > 200 µM |  |
| N=C(N)NC(=N)Nc1ccc(Cl)cc1Cl | 66.9 µM |  |
| CSc1cccc(NC(=N)NC(=N)N)c1 | > 200 µM |  |
| N=C(N)NC(=N)Nc1cccc(Cl)c1Cl | 87.3 µM |  |
| NC(N)=NC(N)=Nc1ccc(SC(F)F)cc1 | 178 µM |  |
| Cn1cnnc1SCC(=O)Nc1ccc(-c2nc3ccc(NC(=O)CSc4nncn4C)cc3o2)c(O)c1 | 162 µM |  |
| N=C(N)NC(=N)Nc1ccc(F)c(Cl)c1 | 97.3 µM |  |
| CSc1ccccc1N=C(N)N=C(N)N | > 200 µM |  |
| COc1cc(NS(=O)(=O)c2ccc(NC(=O)COc3ccc(Cl)cc3Cl)cc2)nc(OC)n1 | 137 µM |  |
| N=C(N)NC(=N)Nc1cccc(Cl)c1 | 191 µM |  |
| CCOC(=O)c1cccc(N=C(N)N=C(N)N)c1 | > 200 µM |  |
| N=C(N)NC(=N)Nc1cc(C(F)(F)F)ccc1Cl | 127 µM |  |
| CCOc1ccccc1N=C(N)N=C(N)N | > 200 µM |  |
| O=C(Nc1ccccc1C(=O)O)c1ccc(N2C(=O)c3ccc(Oc4ccc([N+](=O)[O-])cc4)cc3C2=O)cc1 | 180 µM |  |
| N=C(N)N=C(N)Nc1cc(Cl)cc(Cl)c1 | 33.5 µM |  |
| COc1cc(/C=C2\C(=O)N(c3ccc(C(=O)O)cc3)N=C2C)ccc1OC(=O)c1ccccc1 | 143 µM |  |
| NC(N)=NC(N)=Nc1cc(Cl)ccc1Cl | 100 µM |  |
| Cc1ccc(Cl)cc1N=C(N)N=C(N)N | > 200 µM |  |
| N=C(N)NC(=N)Nc1ccc(SC(F)(F)F)cc1 | 101 µM |  |
